Experimental data reported in ChEMBL document CHEMBL1135398, “Methanocarba modification of uracil and adenine nucleotides: high potency of Northern ring conformation at P2Y1, P2Y2, P2Y4, and P2Y11 but not P2Y6 receptors” (J Med Chem, 2002).
Calls of active or inactive are those of the source. The rule behind the calls is not given here.

Tests used:
Type in all cases: functional
[1] = target: T1, P2Y purinoceptor 6 (Homo sapiens, UniProt Q15077); test: Measure of Agonist Potency at human P2Y purinoceptor 6 (hP2Y6) stably expressed in […] astrocytoma cell; NE means no effect at 100 uM
In short: (§1)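 1321N1 cells stably expressing the human receptor were labelled overnight with 1 μCi [³H]myo-inositol per well in inositol-free DMEM. [³H]inositol phosphate formation was then measured over 10 min at 37 °C with 10 mM LiCl. EC50 came from a four-parameter logistic fit of full concentration-effect curves, averaged over 3–8 independent curves.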

[2] = target: T2, P2Y purinoceptor 11 (Homo sapiens) (UniProt Q96G91); test: Measure of Agonist Potency at human P2Y purinoceptor 11 (hP2Y11) stably expressed in […] astrocytoma cell at 10 uM; NE means no effect at 100 uM
T2 sequence (whole entry): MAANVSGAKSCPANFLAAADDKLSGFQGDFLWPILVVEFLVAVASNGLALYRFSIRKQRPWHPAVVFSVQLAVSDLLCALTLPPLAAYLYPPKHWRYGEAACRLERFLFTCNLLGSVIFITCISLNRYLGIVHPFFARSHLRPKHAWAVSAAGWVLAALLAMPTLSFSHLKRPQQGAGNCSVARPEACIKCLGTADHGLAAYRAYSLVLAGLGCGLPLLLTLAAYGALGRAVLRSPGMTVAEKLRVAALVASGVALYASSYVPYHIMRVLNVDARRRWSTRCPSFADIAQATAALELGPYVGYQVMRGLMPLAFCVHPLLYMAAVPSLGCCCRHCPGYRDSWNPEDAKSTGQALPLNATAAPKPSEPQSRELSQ

[3] = target: T3, P2Y purinoceptor 4 (Homo sapiens, UniProt P51582); test: Measure of Agonist Potency at human P2Y purinoceptor 4 (hP2Y4) stably expressed in […] astrocytoma cell; NE means no effect at 100 uM; in short: as §1
[4] = target: P2Y purinoceptor 1 (Meleagris gallopavo) (UniProt P49652); test: Measure of Agonist Potency at turkey Purinoceptor P2Y1 stably expressed in […] astrocytoma cell; NE means no effect at 100 uM
[5] = target: P2Y purinoceptor 1 (Homo sapiens, UniProt P47900); test: Measure of Agonist Potency at human P2Y purinoceptor 1 (hP2Y1) stably expressed in […] astrocytoma cell; in short: as §1
[6] = target: P2Y purinoceptor 1 (Meleagris gallopavo, UniProt P49652); test: Measure of Agonist Potency at turkey Purinoceptor P2Y1 stably expressed in 131N1 astrocytoma cell
[7] = target: T1, P2Y purinoceptor 6; test: Measure of Agonist Potency at human P2Y purinoceptor 6 (hP2Y6) stably expressed in 131N1 astrocytoma cell
In short: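 Human P2Y6 stably expressed in 1321N1 astrocytoma cells; cells labelled overnight with 1 μCi/well [³H]myo-inositol in inositol-free DMEM. [³H]inositol phosphate formation measured next day over 10 min at 37 °C with 10 mM LiCl. Full concentration-effect curves fitted by four-parameter logistic equation; EC50 averaged from 3–8 independent curves (mean ± SE).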

[8] = target: P2Y purinoceptor 2 (Homo sapiens, UniProt P41231); test: Measure of Agonist Potency at human P2Y purinoceptor 2 (hP2Y2) stably expressed in […] astrocytoma cell; in short: as §1
[9] = target: T3, P2Y purinoceptor 4; test: Measure of % Agonist Potency at human P2Y purinoceptor 4 (hP2Y4) stably expressed in […] astrocytoma cell at 10 uM
[10] = target: T2, P2Y purinoceptor 11 (Homo sapiens); test: Measure of Agonist Potency at human P2Y purinoceptor 11 (hP2Y11) stably expressed in […] astrocytoma cell at 10 uM
[11] = target: T3, P2Y purinoceptor 4; test: Measure of Agonist Potency at human P2Y purinoceptor 4 (hP2Y4) stably expressed in 131N1 astrocytoma cell; in short: as §1

Chain of P2Y purinoceptor 1 (Meleagris gallopavo, UniProt P49652) (P49652 whole entry): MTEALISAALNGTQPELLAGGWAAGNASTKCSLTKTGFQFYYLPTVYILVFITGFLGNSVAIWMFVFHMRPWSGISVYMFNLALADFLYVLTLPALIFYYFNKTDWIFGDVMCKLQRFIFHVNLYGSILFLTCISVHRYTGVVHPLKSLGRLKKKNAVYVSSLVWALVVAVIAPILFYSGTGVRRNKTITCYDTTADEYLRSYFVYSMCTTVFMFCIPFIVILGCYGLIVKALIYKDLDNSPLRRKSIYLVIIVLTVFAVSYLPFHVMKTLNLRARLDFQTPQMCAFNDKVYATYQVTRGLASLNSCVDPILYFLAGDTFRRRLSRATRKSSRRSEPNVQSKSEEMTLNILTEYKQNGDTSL
Chain of P2Y purinoceptor 1 (Meleagris gallopavo) (P49652 whole entry): as above
T3 sequence (P51582 whole entry): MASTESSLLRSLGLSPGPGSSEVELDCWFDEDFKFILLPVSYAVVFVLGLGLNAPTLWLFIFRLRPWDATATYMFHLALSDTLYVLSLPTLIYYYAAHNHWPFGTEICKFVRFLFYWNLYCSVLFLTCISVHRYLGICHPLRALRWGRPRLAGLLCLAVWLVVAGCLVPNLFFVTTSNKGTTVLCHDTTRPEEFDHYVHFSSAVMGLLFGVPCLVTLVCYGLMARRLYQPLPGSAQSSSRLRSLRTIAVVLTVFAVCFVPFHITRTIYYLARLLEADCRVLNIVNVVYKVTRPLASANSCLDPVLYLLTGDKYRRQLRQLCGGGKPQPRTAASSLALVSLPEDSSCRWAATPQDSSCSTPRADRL
T1 sequence (Q15077 whole entry): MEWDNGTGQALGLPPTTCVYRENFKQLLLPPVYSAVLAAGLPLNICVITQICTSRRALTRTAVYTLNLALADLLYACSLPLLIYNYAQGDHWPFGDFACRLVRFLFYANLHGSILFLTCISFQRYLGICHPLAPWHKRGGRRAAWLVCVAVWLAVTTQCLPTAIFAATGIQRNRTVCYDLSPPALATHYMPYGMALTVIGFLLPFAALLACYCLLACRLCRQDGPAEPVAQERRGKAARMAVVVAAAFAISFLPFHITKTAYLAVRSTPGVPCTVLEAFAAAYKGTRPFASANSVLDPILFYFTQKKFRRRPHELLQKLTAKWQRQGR
Chain of P2Y purinoceptor 1 (Homo sapiens, UniProt P47900) (P47900 whole entry): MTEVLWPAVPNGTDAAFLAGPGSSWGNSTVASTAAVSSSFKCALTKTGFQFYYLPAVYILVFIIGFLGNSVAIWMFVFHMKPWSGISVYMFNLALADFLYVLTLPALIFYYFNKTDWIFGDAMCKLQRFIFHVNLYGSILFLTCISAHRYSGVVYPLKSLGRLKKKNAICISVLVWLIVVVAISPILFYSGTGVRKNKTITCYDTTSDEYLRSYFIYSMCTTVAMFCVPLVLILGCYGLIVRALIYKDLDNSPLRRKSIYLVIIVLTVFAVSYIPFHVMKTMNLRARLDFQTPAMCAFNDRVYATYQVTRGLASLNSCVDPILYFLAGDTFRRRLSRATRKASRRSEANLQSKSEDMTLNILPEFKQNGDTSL
Chain of P2Y purinoceptor 2 (P41231 whole entry): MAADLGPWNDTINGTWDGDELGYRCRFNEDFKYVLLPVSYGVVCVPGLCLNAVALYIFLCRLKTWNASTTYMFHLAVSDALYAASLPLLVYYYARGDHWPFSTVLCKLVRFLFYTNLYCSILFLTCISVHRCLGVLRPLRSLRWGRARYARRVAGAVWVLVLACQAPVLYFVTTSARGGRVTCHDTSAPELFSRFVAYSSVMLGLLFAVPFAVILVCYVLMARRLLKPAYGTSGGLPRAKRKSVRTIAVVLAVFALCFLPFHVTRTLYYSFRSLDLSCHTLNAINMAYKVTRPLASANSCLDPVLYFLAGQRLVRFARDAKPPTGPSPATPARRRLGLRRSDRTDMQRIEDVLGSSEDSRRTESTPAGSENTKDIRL

O=c1ccn(C2C(O)C(O)C3(COP(=O)(O)O)CC23)c(=O)[nH]1 (stereo unspecified)
Agonist effect [1]: inactive

Nc1ncnc2c1ncn2[C@@H]1O[C@H](COP(=O)(O)O)[C@@H](O)[C@H]1O (stereo in doubt; form 4)
NE [2]: inactive
NE [3]: inactive

O=c1ccn(C2O[C@H](COP(=O)(O)O)[C@@H](O)[C@@H]2O)c(=O)[nH]1 (stereo partly specified)
Agonist effect [1]: inactive

Nc1ncnc2c1ncn2[C@@]12C[C@H]1[C@H](COP(=O)(O)O)[C@@H](O)[C@H]2O
NE [4]: inactive

Nc1ncnc2c1ncn2[C@@H]1O[C@H](COP(=O)(O)O)[C@@H](O)[C@H]1O (stereo in doubt; form 3) [ADENOSINE PHOSPHATE]
EC50 [5]: 1.5 µM
EC50 [6]: 2800 nM

O=c1ccn(C2C(O)C(O)C3(COP(=O)(O)OP(=O)(O)O)CC23)c(=O)[nH]1 (stereo unspecified)
Agonist effect [1]: inactive

Nc1ncnc2c1ncn2[C@@H]1O[C@H](COP(=O)(O)O)[C@@H](O)[C@H]1O (stereo in doubt; form 1)
NE [4]: inactive

Nc1ncnc2c1ncn2[C@@H]1O[C@H](COP(=O)(O)O)[C@@H](O)[C@H]1O (stereo in doubt; form 2)
NE [4]: inactive

O=c1ccn([C@@H]2O[C@H](COP(=O)(O)OP(=O)(O)O)[C@@H](O)[C@H]2O)c(=O)[nH]1 [URIDINE_DIPHOSPHATE]
EC50 [7]: 15 nM

Nc1ncnc2c1ncn2[C@H]1[C@H](O)[C@H](O)[C@]2(COP(=O)(O)OP(=O)(O)OP(=O)(O)O)C[C@H]12 (stereo in doubt; form 1)
EC50 [8]: 91 nM
Activity [9]: 32%
Activity [10]: 34.5%
EC50 [6]: 14 nM

O=c1ccn([C@H]2[C@H](O)[C@H](O)[C@]3(COP(=O)(O)OP(=O)(O)OP(=O)(O)O)C[C@H]23)c(=O)[nH]1 (stereo in doubt; form 2) [N-METHANOCARBA-UTP]
EC50 [8]: 15.9 nM
NE [2]: inactive
EC50 [11]: 85 nM
Agonist effect [1]: inactive

Nc1ncnc2c1ncn2[C@@H]1O[C@H](COP(=O)(O)O)[C@@H](O)[C@H]1O (stereo in doubt; form 4) [ADENOSINE PHOSPHATE]
EC50 [5]: 7.2 µM
EC50 [6]: 3500 nM
